# Test results from ChEMBL document CHEMBL1157775, “Novel hexahydropyrrolo[3,4-c]pyrrole CCR5 antagonists” (Bioorg Med Chem Lett, 2010).
# Molecular target: C-C chemokine receptor type 5 (Homo sapiens, UniProt P51681)
# Experiment: Binding affinity at CCR5 receptor by radiolabeled RANTES binding assay
# Details: not given
# Sequence of C-C chemokine receptor type 5 (P51681 whole entry): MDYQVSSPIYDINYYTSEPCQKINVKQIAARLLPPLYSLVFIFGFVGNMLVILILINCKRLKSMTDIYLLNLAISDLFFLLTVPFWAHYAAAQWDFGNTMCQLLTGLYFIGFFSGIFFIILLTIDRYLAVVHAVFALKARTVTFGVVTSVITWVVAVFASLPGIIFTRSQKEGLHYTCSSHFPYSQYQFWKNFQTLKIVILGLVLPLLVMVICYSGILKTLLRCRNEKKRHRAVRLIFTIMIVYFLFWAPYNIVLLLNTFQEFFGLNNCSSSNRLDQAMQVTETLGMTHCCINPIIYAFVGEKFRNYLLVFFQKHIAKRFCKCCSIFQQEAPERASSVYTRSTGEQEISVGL
row,IC50 [nM],Compound
1,7,Cc1ccnc(C)c1C(=O)N1C[C@H]2CN(CC[C@H](NC(=O)C3CCCC3)c3ccccc3)C[C@H]2C1
2,27,Cc1ncnc(C)c1C(=O)N1C[C@H]2CN(CC[C@H](NC(=O)CC3CCC(F)(F)CC3)c3ccccc3)C[C@H]2C1
3,12,Cc1ncnc(C)c1C(=O)N1C[C@H]2CN(CC[C@H](NC(=O)CC3CCC(F)(F)CC3)c3cccc(F)c3)C[C@H]2C1
4,30,Cc1ncnc(C)c1C(=O)N1C[C@H]2CN(CC[C@H](NC(=O)CC3CC(F)(F)C3)c3cc(F)cc(F)c3)C[C@H]2C1
5,34,Cc1ncnc(C)c1C(=O)N1C[C@H]2CN(CC[C@H](NC(=O)CC3CC(F)(F)C3)c3cccc(C#N)c3)C[C@H]2C1

# Second part, the compound before the results:
row,Compound,IC50 [nM]
1,Cc1cccc(C)c1C(=O)N1C[C@H]2CN(CC[C@H](NC(=O)C3CCC3)c3ccccc3)C[C@H]2C1,7
2,Cc1cc[n+]([O-])c(C)c1C(=O)N1C[C@H]2CN(CC[C@H](NC(=O)C3CCCC3)c3ccccc3)C[C@H]2C1,44
3,O=C(N[C@@H](CCN1C[C@@H]2CN(C(=O)c3c(Cl)cccc3Cl)C[C@@H]2C1)c1ccccc1)C1CCCC1,14
4,Cc1cc(F)cc(C)c1C(=O)N1C[C@H]2CN(CC[C@H](NC(=O)C3CCCC3)c3ccccc3)C[C@H]2C1,6
5,COc1cc(C)c(C(=O)N2C[C@H]3CN(CC[C@H](NC(=O)C4CCCC4)c4ccccc4)C[C@H]3C2)c(C)c1,26
6,Cc1cccc(C)c1C(=O)N1C[C@H]2CN(CC[C@H](NC(=O)c3ccoc3)c3ccccc3)C[C@H]2C1,18
7,Cc1cccc(C)c1C(=O)N1C[C@H]2CN(CC[C@H](NC(=O)C3CCOC3)c3ccccc3)C[C@H]2C1 (some centres not stated),15
8,CCO/N=C(\c1ccc(Br)cc1)C1CCN(C2(C)CCN(C(=O)c3c(C)cccc3C)CC2)CC1,6

# System: not listed separately
# Experiment: Intrinsic clearance in human liver microsomes assessed per mg of protein
# Type: ADME, Microsome
# Details: not given
# In short: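 Human liver microsomes. Intrinsic clearance is expressed as µl/min/mg protein.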
row,microsomal CLint [µL/min/mg],Compound
1,67,Cc1ccnc(C)c1C(=O)N1C[C@H]2CN(CC[C@H](NC(=O)C3CCCC3)c3ccccc3)C[C@H]2C1
2,83,Cc1ncnc(C)c1C(=O)N1C[C@H]2CN(CC[C@H](NC(=O)CC3CCC(F)(F)CC3)c3ccccc3)C[C@H]2C1
3,113,Cc1ncnc(C)c1C(=O)N1C[C@H]2CN(CC[C@H](NC(=O)CC3CCC(F)(F)CC3)c3cccc(F)c3)C[C@H]2C1
4,45,Cc1ncnc(C)c1C(=O)N1C[C@H]2CN(CC[C@H](NC(=O)CC3CC(F)(F)C3)c3cc(F)cc(F)c3)C[C@H]2C1
5,30,Cc1ncnc(C)c1C(=O)N1C[C@H]2CN(CC[C@H](NC(=O)CC3CC(F)(F)C3)c3cccc(C#N)c3)C[C@H]2C1

# Second part, the compound before the results:
row,Compound,microsomal CLint [µL/min/mg]
1,Cc1cc[n+]([O-])c(C)c1C(=O)N1C[C@H]2CN(CC[C@H](NC(=O)C3CCCC3)c3ccccc3)C[C@H]2C1,6
2,O=C(N[C@@H](CCN1C[C@@H]2CN(C(=O)c3c(Cl)cccc3Cl)C[C@@H]2C1)c1ccccc1)C1CCCC1,389
3,Cc1cc(F)cc(C)c1C(=O)N1C[C@H]2CN(CC[C@H](NC(=O)C3CCCC3)c3ccccc3)C[C@H]2C1,236
4,COc1cc(C)c(C(=O)N2C[C@H]3CN(CC[C@H](NC(=O)C4CCCC4)c4ccccc4)C[C@H]3C2)c(C)c1,241

# System: not listed separately
# Experiment: Intrinsic clearance in rat liver microsomes assessed per mg of protein
# Type: ADME, Microsome
# Details: not given
# In short: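 Rat liver microsomes. Intrinsic clearance is expressed per mg protein. Values ≥90 µl/min were taken as high clearance.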
row,microsomal CLint [µL/min/mg],Compound
1,89,Cc1ccnc(C)c1C(=O)N1C[C@H]2CN(CC[C@H](NC(=O)C3CCCC3)c3ccccc3)C[C@H]2C1
2,46,Cc1ncnc(C)c1C(=O)N1C[C@H]2CN(CC[C@H](NC(=O)CC3CCC(F)(F)CC3)c3ccccc3)C[C@H]2C1
3,24,Cc1ncnc(C)c1C(=O)N1C[C@H]2CN(CC[C@H](NC(=O)CC3CCC(F)(F)CC3)c3cccc(F)c3)C[C@H]2C1
4,31,Cc1ncnc(C)c1C(=O)N1C[C@H]2CN(CC[C@H](NC(=O)CC3CC(F)(F)C3)c3cccc(C#N)c3)C[C@H]2C1

# The remaining lines, values behind:
row,Compound,microsomal CLint [µL/min/mg]
1,Cc1cc[n+]([O-])c(C)c1C(=O)N1C[C@H]2CN(CC[C@H](NC(=O)C3CCCC3)c3ccccc3)C[C@H]2C1,12
2,Cc1cc(F)cc(C)c1C(=O)N1C[C@H]2CN(CC[C@H](NC(=O)C3CCCC3)c3ccccc3)C[C@H]2C1,517
3,COc1cc(C)c(C(=O)N2C[C@H]3CN(CC[C@H](NC(=O)C4CCCC4)c4ccccc4)C[C@H]3C2)c(C)c1,236

# System: not listed separately
# Experiment: Permeability from apical to basolateral side of human Caco-2 cells after 21 days
# Type: ADME, cell-based
# Details: read-out: permeability
row,Compound,Papp A→B [×10⁻⁶ cm/s]
1,Cc1ccnc(C)c1C(=O)N1C[C@H]2CN(CC[C@H](NC(=O)C3CCCC3)c3ccccc3)C[C@H]2C1,4
2,Cc1cc[n+]([O-])c(C)c1C(=O)N1C[C@H]2CN(CC[C@H](NC(=O)C3CCCC3)c3ccccc3)C[C@H]2C1,0.1
3,COc1cc(C)c(C(=O)N2C[C@H]3CN(CC[C@H](NC(=O)C4CCCC4)c4ccccc4)C[C@H]3C2)c(C)c1,33

# System: not listed separately
# Experiment: AUC in rat at 10 mg/kg, po
# Type: ADME, organism-based
# Parameters: dose 10 mg/kg, route oral
# Details: plasma
# In short: (§1)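 Rat PK. Single IV dose of 1 mg/kg and oral dose of 10 mg/kg. Oral AUC (ng·h/mL) and %F were derived from the PO arm. Clearance (mL/min/kg) was taken from the IV arm.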
row,Compound,AUC [ng·h/mL]
1,Cc1ccnc(C)c1C(=O)N1C[C@H]2CN(CC[C@H](NC(=O)C3CCCC3)c3ccccc3)C[C@H]2C1,65
2,Cc1ncnc(C)c1C(=O)N1C[C@H]2CN(CC[C@H](NC(=O)CC3CCC(F)(F)CC3)c3ccccc3)C[C@H]2C1,215

# System: not listed separately
# Experiment: Oral bioavailability in rat at 10 mg/kg
# Type: ADME, organism-based
# Details: in vivo
# In short: as §1
row,Compound,bioavailability [%]
1,Cc1ccnc(C)c1C(=O)N1C[C@H]2CN(CC[C@H](NC(=O)C3CCCC3)c3ccccc3)C[C@H]2C1,6.4
2,Cc1ncnc(C)c1C(=O)N1C[C@H]2CN(CC[C@H](NC(=O)CC3CCC(F)(F)CC3)c3ccccc3)C[C@H]2C1,15

# System: not listed separately
# Experiment: Clearance in rat at 1 mg/kg, iv
# Type: ADME, organism-based
# Parameters: dose 1 mg/kg, route intravenous
# Details: in vivo
# In short: as §1
row,Compound,clearance [mL/min/kg]
1,Cc1ccnc(C)c1C(=O)N1C[C@H]2CN(CC[C@H](NC(=O)C3CCCC3)c3ccccc3)C[C@H]2C1,151
2,Cc1ncnc(C)c1C(=O)N1C[C@H]2CN(CC[C@H](NC(=O)CC3CCC(F)(F)CC3)c3ccccc3)C[C@H]2C1,99

# System: not listed separately
# Experiment: AUC in dog at 10 mg/kg, po
# Type: ADME, organism-based, Canis lupus familiaris
# Parameters: dose 10 mg/kg, route oral
# Details: plasma
# In short: (§2)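 Dog PK. Single IV dose of 1 mg/kg, then an oral dose of 10 mg/kg; one case used 1 mg/kg both IV and PO. AUC and %F were determined after the oral dose. Clearance (ml/min/kg) was determined from the IV dose.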
row,Compound,AUC [ng·h/mL]
1,Cc1ncnc(C)c1C(=O)N1C[C@H]2CN(CC[C@H](NC(=O)CC3CCC(F)(F)CC3)c3ccccc3)C[C@H]2C1,4210

# System: not listed separately
# Experiment: Oral bioavailability in dog at 10 mg/kg
# Type: ADME, organism-based, Canis lupus familiaris
# Details: in vivo
# In short: as §2
row,Compound,bioavailability [%]
1,Cc1ncnc(C)c1C(=O)N1C[C@H]2CN(CC[C@H](NC(=O)CC3CCC(F)(F)CC3)c3ccccc3)C[C@H]2C1,103

# System: not listed separately
# Experiment: Clearance in dog at 1 mg/kg, iv
# Type: ADME, organism-based, Canis lupus familiaris
# Parameters: dose 1 mg/kg, route intravenous
# Details: in vivo
# In short: as §2
row,Compound,clearance [mL/min/kg]
1,Cc1ncnc(C)c1C(=O)N1C[C@H]2CN(CC[C@H](NC(=O)CC3CCC(F)(F)CC3)c3ccccc3)C[C@H]2C1,44

# System: not listed separately
# Experiment: Intrinsic clearance in dog liver microsomes assessed per mg of protein
# Type: ADME, Canis lupus familiaris, Microsome
# Details: not given
row,Compound,microsomal CLint [µL/min/mg]
1,Cc1ncnc(C)c1C(=O)N1C[C@H]2CN(CC[C@H](NC(=O)CC3CCC(F)(F)CC3)c3ccccc3)C[C@H]2C1,30

# System: Human immunodeficiency virus 1
# Experiment: Antiviral activity against HIV1 NL4-3 infected in human JC53-BL cells assessed as luciferase activity after 3 days post infection
# Type: functional, organism-based
# Details: Human immunodeficiency virus 1, NL4-3, JC53BL, 72 h
# In short: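 Pseudotyped virus in culture supernatant was harvested after 2 days. It was used to infect JC53-BL reporter cells. Luciferase reporter activity was read 3 days post-infection. IC50 in nM is reported as the mean of two experiments.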
row,IC50 [nM],Compound
1,6,Cc1ncnc(C)c1C(=O)N1C[C@H]2CN(CC[C@H](NC(=O)CC3CCC(F)(F)CC3)c3ccccc3)C[C@H]2C1
2,1.1,Cc1ncnc(C)c1C(=O)N1C[C@H]2CN(CC[C@H](NC(=O)CC3CCC(F)(F)CC3)c3cccc(F)c3)C[C@H]2C1
3,41,Cc1ncnc(C)c1C(=O)N1C[C@H]2CN(CC[C@H](NC(=O)CC3CC(F)(F)C3)c3cc(F)cc(F)c3)C[C@H]2C1
4,203,Cc1ncnc(C)c1C(=O)N1C[C@H]2CN(CC[C@H](NC(=O)CC3CC(F)(F)C3)c3cccc(C#N)c3)C[C@H]2C1

# Continued, compound first:
row,Compound,IC50 [nM]
1,Cc1cccc(C)c1C(=O)N1C[C@H]2CN(CC[C@H](NC(=O)C3CCC3)c3ccccc3)C[C@H]2C1,39
2,Cc1cc[n+]([O-])c(C)c1C(=O)N1C[C@H]2CN(CC[C@H](NC(=O)C3CCCC3)c3ccccc3)C[C@H]2C1,19
3,O=C(N[C@@H](CCN1C[C@@H]2CN(C(=O)c3c(Cl)cccc3Cl)C[C@@H]2C1)c1ccccc1)C1CCCC1,92
4,Cc1cc(F)cc(C)c1C(=O)N1C[C@H]2CN(CC[C@H](NC(=O)C3CCCC3)c3ccccc3)C[C@H]2C1,3
5,COc1cc(C)c(C(=O)N2C[C@H]3CN(CC[C@H](NC(=O)C4CCCC4)c4ccccc4)C[C@H]3C2)c(C)c1,0.4
6,Cc1cccc(C)c1C(=O)N1C[C@H]2CN(CC[C@H](NC(=O)c3ccoc3)c3ccccc3)C[C@H]2C1,85
7,Cc1cccc(C)c1C(=O)N1C[C@H]2CN(CC[C@H](NC(=O)C3CCOC3)c3ccccc3)C[C@H]2C1 (some centres not stated),101
8,CCO/N=C(\c1ccc(Br)cc1)C1CCN(C2(C)CCN(C(=O)c3c(C)cccc3C)CC2)CC1,4
9,Cc1nnc(C(C)C)n1[C@H]1C[C@H]2CC[C@@H](C1)N2CC[C@H](NC(=O)C1CCC(F)(F)CC1)c1ccccc1 [MARAVIROC],3

# System: Caco-2
# Experiment: Efflux ratio of permeability from basolateral to apical over apical to basolateral side in human Caco-2 cells after 21 days
# Details: caco-2, 504 h
row,Compound,Ratio
1,Cc1cc[n+]([O-])c(C)c1C(=O)N1C[C@H]2CN(CC[C@H](NC(=O)C3CCCC3)c3ccccc3)C[C@H]2C1,300
2,COc1cc(C)c(C(=O)N2C[C@H]3CN(CC[C@H](NC(=O)C4CCCC4)c4ccccc4)C[C@H]3C2)c(C)c1,2
